Measurements gathered from unrelated publications.
Protocols differ between the studies behind these lines.
Target: Myosin light chain kinase family member 4 (MYLK4, Homo sapiens, UniProt Q86YV6)
One construct used (Q86YV6 1-388): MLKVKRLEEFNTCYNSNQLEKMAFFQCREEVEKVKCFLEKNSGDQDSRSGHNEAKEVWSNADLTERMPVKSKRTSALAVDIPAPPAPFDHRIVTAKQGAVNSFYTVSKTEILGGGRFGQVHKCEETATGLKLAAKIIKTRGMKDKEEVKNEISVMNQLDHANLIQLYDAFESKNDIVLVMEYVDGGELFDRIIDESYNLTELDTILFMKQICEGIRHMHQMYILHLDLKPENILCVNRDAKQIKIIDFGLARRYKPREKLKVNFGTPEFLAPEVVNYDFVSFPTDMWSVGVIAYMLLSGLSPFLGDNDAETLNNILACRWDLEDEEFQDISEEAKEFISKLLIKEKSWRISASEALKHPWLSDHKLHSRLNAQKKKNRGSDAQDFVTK

O=C(Nc1c[nH]nc1C(=O)NC1CCNCC1)c1cc(F)cc(F)c1  remaining binding (binding, competition with immobilised ligand; 1 µM): 100%
C[C@@H]1CCN(c2nccc(-c3cnn4ncccc34)n2)C1  remaining binding (binding; 1 µM): 100%
O=C(NCCCN1CCOCC1)c1ccc(Nc2nccc(-c3cc4ccccc4s3)n2)cc1  remaining binding (binding, competition with immobilised ligand; 1 µM): 0.1%
CN(CCCC(F)(F)F)c1nccc(-c2cnn3ncccc23)n1  remaining binding (binding; 1 µM): 100%
O=C(NCCCN1CCOCC1)c1ccc(Nc2ncc(Cl)c(-c3ccc(Cl)s3)n2)cc1  remaining binding (binding, competition with immobilised ligand; 1 µM): 0.05%
N[C@H]1CCN(c2nccc(-c3cnn4ncccc34)n2)C1  remaining binding (binding; 1 µM): 100%
COc1cnc(Nc2cccc(S(N)(=O)=O)c2)nc1N1CCN(c2ccccc2)C(=O)C1  remaining binding (binding, competition with immobilised ligand; 1 µM): 100%
CNC(=O)Nc1ccc2c(c1)CC[C@@]21OC(=O)N(CC(=O)N(Cc2ccc(F)cc2)[C@@H](C)C(F)(F)F)C1=O  remaining binding (cell-free assay, competition with immobilised ligand; 1 µM): 70%
O=C(c1ccc(Nc2ncc(Cl)c(-c3ccc(Cl)s3)n2)cc1)N1CCC(N2CCCC2)CC1  remaining binding (binding, competition with immobilised ligand; 1 µM): 0%
Cc1nc(Cc2cccc(C(F)(F)F)c2)sc1-c1ccc(C(N)=O)nc1  remaining binding (cell-free assay, competition with immobilised ligand; 1 µM): 91%
C[C@@H](c1ccc(-n2cnc3c(N)ncnc32)cc1)N1CCc2nn(C)c(Cc3ccccc3)c2C1=O  remaining binding (binding, competition with immobilised ligand; 0.1 µM): 100%
CC(=O)c1c(NS(C)(=O)=O)c2cc(-c3ccc(Cl)cc3)c(-c3ccc(Cl)cc3Cl)nc2n(C)c1=O  remaining binding (cell-free assay, competition with immobilised ligand; 1 µM): 100%
c1cnn2ncc(-c3ccnc(N4CCC45COC5)n3)c2c1  remaining binding (binding; 1 µM): 78%
CCC(=O)N[C@@H]1CC[C@H](C(=O)N(C)c2ccc(-c3nc4ccccc4o3)cc2)C1  remaining binding (cell-free assay, competition with immobilised ligand; 1 µM): 100%
Cc1cnn2ncc(-c3ccnc(N(C)C)n3)c2c1  remaining binding (binding; 1 µM): 80%
CS(=O)(=O)N1CCCC(NC(=O)[C@H](CCC2CCCCC2)NC(=O)c2ccc(CNc3ncnc4c3nnn4-c3ccccc3)cc2)C1 (stereo partly shown)  remaining binding (cell-free assay, competition with immobilised ligand; 0.1 µM): 100%
COc1ncc2cc3ccccc3nc2c1C#N  remaining binding (cell-free assay, competition with immobilised ligand; 5 µM): 93%
FC(F)(F)Oc1cccc(-c2cnc3ccc(-c4ccncc4)nn23)c1  remaining binding (cell-free assay, competition with immobilised ligand; 5 µM): 0.35%
CCS(=O)(=O)c1cc2cc(C[C@@](O)(CC(C)(C)c3ccc(F)cc3C(N)=O)C(F)(F)F)[nH]c2cn1  remaining binding (cell-free assay, competition with immobilised ligand; 1 µM): 100%
